According to paper PMC4894453 (Scientific Reports, 2014):
Converted amounts (≈) assume the structure as drawn.

Legend:
[1] = system: Enterococcus faecalis ATCC 33186; test: MIC, microbroth dilution, Enterococcus faecalis; format: cell-based; details: Enterococcus faecalis, ATCC33186, read-out: MIC against Gram-positive bacteria, EF, Enterococcus faecalis ATCC 33186; Mueller-Hinton broth, 18–20 h
[2] = system: Streptococcus pyogenes ATCC 700294; test: MIC, microbroth dilution, Streptococcus pyogenes; format: cell-based; details: Streptococcus pyogenes, ATCC700294, read-out: MIC against Gram-positive bacteria, SP
[3] = system: Streptococcus pneumoniae R6; test: MIC, microbroth dilution, Streptococcus pneumoniae; format: cell-based; details: Streptococcus pneumoniae, R6, read-out: MIC against Gram-positive bacteria, SPn
Summary of the method: (§1)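 CLSI microbroth dilution in Mueller-Hinton broth. Test compound at final 200–0.1 μg/ml, diluted from 10 mg/ml DMSO stocks. Plates incubated 18–20 h. MIC is the lowest concentration preventing visible growth.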

[4] = system: Bacillus anthracis sterne; test: microbe, parasite or virus in culture; format: cell-based; details: Bacillus anthracis, read-out: MIC against Gram-positive bacteria, BA
[5] = system: Bacillus subtilis ATCC 23857; test: MIC, microbroth dilution, Bacillus subtilis; format: cell-based; details: Bacillus subtilis, ATCC23857, read-out: MIC against Gram-positive bacteria, BS
Summary of the method: as §1

[6] = system: Clostridium difficile BAA 1803; test: MIC, microbroth dilution, anaerobic, Clostridium difficile; format: cell-based; details: Clostridioides difficile, BAA1803, 24 h, read-out: MIC against Gram-positive bacteria, CD, Clostridium difficile BAA 1803; Brain-heart infusion broth, 24 h, anaerobic
[7] = system: methicillin-resistant Staphylococcus aureus N315; test: MIC, microbroth dilution, MRSA; format: cell-based; details: Staphylococcus aureus, MRSA, read-out: MIC against Gram-positive bacteria, MRSA
Summary of the method: as §1

[8] = system: Vero cells (kidney epithelial cells; ATCC CCL-81); test: Cytotoxicity, CellTiter-Glo viability; format: cell-based; details: for Selectivity index: Cytotox IC50/MIC against methicillin-susceptible S. aureus Newman
Summary of the method: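 Vero kidney epithelial cells exposed 72 h to test compound (final 200–0.1 μg/ml in DMEM; diluted from 10 mg/ml DMSO stocks). Viability read by CellTiter-Glo luminescence. IC50 is the concentration giving 50% viability loss, from curve fitting. Selectivity index is the cytotoxic IC50 divided by the MIC against S. aureus Newman.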

S. aureus Newman = test: Membrane potential by flow cytometry with DiOC2; format: cell-based, Staphylococcus aureus; details: 10 μM, 30 min, DiOC2(3)
Summary of the method: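 Exponential-phase S. aureus Newman (OD600 ≈ 0.3, Mueller-Hinton II broth) treated with test compound at 100, 10 or 1 μM for 30 min at 37°C. Cells stained 5 min with 30 μM DiOC2(3) and run on flow cytometry (10,000 events, 488 nm excitation, green and red emission). Red/green fluorescence ratio histograms compared. CCCP was the positive control; at least two independent samples.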

[9] = system: methicillin-susceptible Staphylococcus aureus Newman; test: MIC, microbroth dilution, MSSA; format: cell-based; details: for MIC against Gram-positive bacteria, MSSA: S. aureus Newman, 18–20 h
Summary of the method: as §1

[10] = system: panel of clinical relevant Gram-positive pathogens; test: MIC, statements over the Gram-positive panel; format: cell-based

SMILES	MIC [1] [µg/mL]	MIC [2] [µg/mL]	MIC [3] [µg/mL]	MIC [4] [µg/mL]	MIC [5] [µg/mL]	MIC [6] [µg/mL]	MIC [7] [µg/mL]	Selectivity index [8]	Cytotox IC50 ([8]; Vero kidney cells, 72 h, 50% reduction of viability) [µg/mL]	dissipation of the membrane potential (S. aureus Newman)	MIC against Gram-positive bacteria, MSSA [9] [µg/mL]	MIC ([10]; read-out: MIC over the Gram-positive panel) [µg/mL]	fold better activity than 3 throughout the panel ([10]; Gram-positive panel, compared to 3) [fold]	fold improvement in activity over reutericyclin ([9]; S. aureus, strain not given) [fold]	fold less active than reutericyclin ([10]; Gram-positive panel (most bacteria)) [fold]
CCCCCCC/C=C/C(=O)N1C(=O)/C(=C(/C)O)C(=O)C1CO (stereo not drawn) [Compound 15, (Z)-1-((E)-dec-2-enoyl)-3-(1-hydroxyethylidene)-5-(hydroxymethyl)pyrrolidine-2,4-dione]	100 (≈ 309 µM)	50 (≈ 155 µM)	100 (≈ 309 µM)	> 200	200 (≈ 618 µM)	64 (≈ 198 µM)	> 200	1	–	–	–	–	–	–	–
CCCCCCC/C=C/C(=O)N1C(=O)/C(=C(/C)O)C(=O)C1Cc1ccc(O)cc1 (stereo not drawn) [Compound 19, (Z)-1-((E)-dec-2-enoyl)-5-(4-hydroxybenzyl)-3-(1-hydroxyethylidene)pyrrolidine-2,4-dione]	50 (≈ 125 µM)	50 (≈ 125 µM)	25 (≈ 62.6 µM)	200 (≈ 501 µM)	50 (≈ 125 µM)	32 (≈ 80.1 µM)	25 (≈ 62.6 µM)	2	93.53	–	–	–	–	–	–
N#CC(C#N)=NNc1cccc(Cl)c1 [CCCP, carbonyl cyanide m-chlorophenyl hydrazone, reference compound]	–	–	–	–	–	–	–	–	–	complete dissipation of the membrane potential	–	–	–	–	–
CCCCCCC/C=C/C(=O)N1C(=O)/C(=C(\O)c2ccccc2)C(=O)C1CC(C)C (stereo not drawn) [Compound 7, (Z)-1-((E)-dec-2-enoyl)-3-(hydroxy(phenyl)methylene)-5-isobutylpyrrolidine-2,4-dione]	0.39 (≈ 0.948 µM)	12.5 (≈ 30.4 µM)	12.5 (≈ 30.4 µM)	> 200	0.78 (≈ 1.9 µM)	0.75 (≈ 1.82 µM)	< 0.1	>125	–	–	<0.1	< 1	–	–	–
CCCCCCC/C=C/C(=O)N1C(=O)/C(=C(/C)O)C(=O)C1CCCCN (stereo not drawn) [Compound 17, (Z)-5-(4-aminobutyl)-1-((E)-dec-2-enoyl)-3-(1-hydroxyethylidene)pyrrolidine-2,4-dione]	50 (≈ 137 µM)	> 200	> 200	> 200	> 200	> 64	200 (≈ 549 µM)	1	–	reduced their ability to dissipate the membrane potential	–	–	–	–	–
CCCCCCC/C=C/C(=O)N1CC(=O)/C(=C(\C)O)C1=O [Compound 14, (Z)-1-((E)-dec-2-enoyl)-3-(1-hydroxyethylidene)pyrrolidine-2,4-dione]	6.25 (≈ 21.3 µM)	50 (≈ 170 µM)	12.5 (≈ 42.6 µM)	1.56 (≈ 5.32 µM)	12.5 (≈ 42.6 µM)	2 (≈ 6.82 µM)	3.2 (≈ 10.9 µM)	3	–	–	–	–	–	–	–
C/C(O)=C1\C(=O)C(CC(C)C)N(C(=O)C=Cc2ccccc2)C1=O (stereo not drawn) [Compound 4, (Z)-1-cinnamoyl-3-(1-hydroxyethylidene)-5-isobutylpyrrolidine-2,4-dione]	12.5 (≈ 38.2 µM)	25 (≈ 76.4 µM)	3.13 (≈ 9.56 µM)	> 200	25 (≈ 76.4 µM)	8 (≈ 24.4 µM)	1.6 (≈ 4.89 µM)	2	–	–	–	–	≤ 8	–	–
CCCCCCC/C=C/C(=O)N1C(=O)/C(=C(/C)O)C(=O)C1CCC(=O)O (stereo not drawn) [Compound 16, 3-((Z)-1-((E)-dec-2-enoyl)-4-(1-hydroxyethylidene)-3,5-dioxopyrrolidin-2-yl)propanoic acid]	25 (≈ 68.4 µM)	50 (≈ 137 µM)	25 (≈ 68.4 µM)	> 200	50 (≈ 137 µM)	> 64	> 200	1	–	–	–	–	–	–	–
CCCCCCC/C=C/C(=O)N1C(=O)/C(=C(\O)c2ccc(OCOCCOC)cc2)C(=O)C1CC(C)C (stereo not drawn) [Compound 11, (Z)-1-((E)-dec-2-enoyl)-3-(hydroxy(4-((2-methoxyethoxy)methoxy)phenyl)methylene)-5-isobutylpyrrolidine-2,4-dione]	0.78 (≈ 1.51 µM)	25 (≈ 48.5 µM)	12.5 (≈ 24.2 µM)	0.2 (≈ 0.388 µM)	1.56 (≈ 3.03 µM)	0.25 (≈ 0.485 µM)	0.2 (≈ 0.388 µM)	25	–	–	–	–	–	–	–
CCCCCCC/C=C/C(=O)N1C(=O)/C(=C(/C)O)C(=O)C1Cc1ccc(OC(C)(C)C)cc1 (stereo not drawn) [Compound 20, (Z)-5-(4-(tert-butoxy)benzyl)-1-((E)-dec-2-enoyl)-3-(1-hydroxyethylidene)pyrrolidine-2,4-dione]	0.78 (≈ 1.71 µM)	12.5 (≈ 27.4 µM)	6.25 (≈ 13.7 µM)	200 (≈ 439 µM)	1.56 (≈ 3.42 µM)	0.25 (≈ 0.549 µM)	< 0.1	>115	–	–	<0.1	–	–	> 4	–
CCCCCCC/C=C/C(=O)N1C(=O)/C(=C(\O)c2ccc(O)cc2)C(=O)C1CC(C)C (stereo not drawn) [Compound 12, (Z)-1-((E)-dec-2-enoyl)-3-(hydroxy(4-hydroxyphenyl)methylene)-5-isobutylpyrrolidine-2,4-dione]	12.5 (≈ 29.2 µM)	50 (≈ 117 µM)	50 (≈ 117 µM)	0.78 (≈ 1.82 µM)	3.13 (≈ 7.32 µM)	2 (≈ 4.68 µM)	6.25 (≈ 14.6 µM)	9	–	–	–	–	–	–	–
CCCCCCC/C=C/C(=O)N1C(=O)/C(=C(\O)C2CCNCC2)C(=O)C1CC(C)C (stereo not drawn) [Compound 9, (Z)-1-((E)-dec-2-enoyl)-3-(hydroxy(piperidin-4-yl)methylene)-5-isobutylpyrrolidine-2,4-dione]	50 (≈ 119 µM)	100 (≈ 239 µM)	50 (≈ 119 µM)	12.5 (≈ 29.9 µM)	12.5 (≈ 29.9 µM)	8 (≈ 19.1 µM)	50 (≈ 119 µM)	2	–	reduced their ability to dissipate the membrane potential	–	–	–	–	–
CCCCC(=O)N1C(=O)/C(=C(/C)O)C(=O)C1CC(C)C (stereo not drawn) [Compound 3, (Z)-3-(1-hydroxyethylidene)-5-isobutyl-1-pentanoylpyrrolidine-2,4-dione]	50 (≈ 178 µM)	12.5 (≈ 44.4 µM)	6.25 (≈ 22.2 µM)	> 200	100 (≈ 355 µM)	16 (≈ 56.9 µM)	12.5 (≈ 44.4 µM)	1	–	–	–	–	–	–	≥ 32
CCCCCCC/C=C/C(=O)N1C(=O)/C(=C(\O)c2ccncc2)C(=O)C1CC(C)C (stereo not drawn) [Compound 8, (Z)-1-((E)-dec-2-enoyl)-3-(hydroxy(pyridin-4-yl)methylene)-5-isobutylpyrrolidine-2,4-dione]	50 (≈ 121 µM)	100 (≈ 242 µM)	25 (≈ 60.6 µM)	50 (≈ 121 µM)	100 (≈ 242 µM)	0.5 (≈ 1.21 µM)	12.5 (≈ 30.3 µM)	5	–	–	–	–	–	–	–
